Measurements as given in ChEMBL document CHEMBL1122253, “Optically active catecholimidazolines: a study of steric interactions at alpha-adrenoreceptors” (1983).

What was measured:
[1] = organism: Rattus norvegicus; test: Relative value for maximum contraction (10e-5 = 1.0, phenylephrine) of rat aorta.; type: functional
Outline: (§1)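 Thoracic aorta: the 2-cm segment distal to the first intercostal artery, cut into strips at 75–80° to the lumen. Strips kept in PSS gassed with 95% O2/5% CO2 […], under 2-g tension with isometric force recording. After 1 h equilibration, one half-maximal phenylephrine challenge, then 1 h re-equilibration. Cumulative concentration-effect curves used about threefold steps, with washout and at least 1 h between curves.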

[2] = organism: Rattus norvegicus; test: Negative Log of ED50 used to stimulate alpha adrenergic activity in rat aorta
[3] = organism: Rattus norvegicus; test: Negative Log of ED50 used to inhibit alpha adrenergic activity in rat aorta; type: functional; outline: as §1

CN1CC[N+](C)=C1Cc1ccc(O)c(O)c1.Cl.F[B-](F)(F)F
IA [1]: 0.81 | pED50 [2]: 5.54

Cl.Oc1ccc(CC2=NC[C@@H](Cc3ccccc3)N2)cc1O
IA [1]: 0.91 | pED50 [2]: 4.44

Cl.Oc1ccc([C@H](O)C2=NCCN2)cc1O
IA [1]: 1 | pED50 [2]: 7.67

Cl.Oc1ccc(CC2=NCCN2)cc1O
IA [1]: 1 | pED50 [2]: 8.59

C[C@H]1CN=C(Cc2ccc(O)c(O)c2)N1.Cl
IA [1]: 1 | pED50 [2]: 6.32

CN1CCN=C1Cc1ccc(O)c(O)c1.Cl
IA [1]: 0.85 | pED50 [3]: 5.84

C[C@@H]1CN=C(Cc2ccc(O)c(O)c2)N1.Cl
IA [1]: 0.74 | pED50 [2]: 6.29

Cl.Oc1ccc([C@@H](O)C2=NCCN2)cc1O
IA [1]: 1 | pED50 [2]: 8.59

Cl.Oc1ccc(CC2=NC[C@H](Cc3ccccc3)N2)cc1O
IA [1]: 1 | pED50 [2]: 4.33
